Test [1] has as its target Peptidyl-prolyl cis-trans isomerase FKBP1A (Homo sapiens) (UniProt P62942). Nature of the test: Binding affinity to FKBP12 PPI domain (unknown origin) in water bulk solution by fluorescence spectrophotometric analysis relative to FK506.
The target is the same in test [2]. Nature of the test: Apparent binding affinity to FKBP12 PPI domain (unknown origin) in PBS at pH 7 by fluorescence spectrophotometric analysis relative to FK506. The procedure, abridged:
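FKBP12, final 1 µM, diluted from a PBS stock (pH 7.4, 0.15 M NaCl) into phosphate buffer at 15 °C. Ligand 1–200 nM, final DMSO <0.3% v/v. Intrinsic Trp fluorescence quenching: excitation 280 nm, emission 325 nm, ligand-only spectra subtracted. Apparent Kd fitted from intensity versus ligand concentration, expressed as ratio to FK506 under identical conditions. At least 2 replicates, 3–4 at low concentrations.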

Peptidyl-prolyl cis-trans isomerase FKBP1A (Homo sapiens), sequence (P62942 whole entry, the tested form may be a part): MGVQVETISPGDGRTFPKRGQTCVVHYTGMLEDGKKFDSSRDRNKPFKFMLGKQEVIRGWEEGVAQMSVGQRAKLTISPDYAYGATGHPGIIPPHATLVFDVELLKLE

Take `CO[C@H]1C[C@@H]2CC[C@@H](C)[C@@](O)(O2)C(=O)C(=O)N2CCCC[C@H]2C(=O)O[C@H]([C@H](C)C[C@@H]2CC[C@@H](O)[C@H](OC)C2)CC(=O)[C@H](C)/C=C(\C)[C@@H](O)[C@@H](OC)C(=O)[C@H](C)C[C@H](C)/C=C/C=C/C=C/1C`: the Ratio in test [1] is 0.5.
Still for that read-out and setting: the value for `CCCC(CCc1ccccc1)NC(=O)[C@@H]1CCCCN1C(=O)C(=O)c1ccccc1` (mixture of isomers) was 5; that for `CCC(C)(C)C(=O)C(=O)N1CCCC[C@H]1C(=O)O[C@@H](CCc1ccccc1)c1ccccc1` was 750.
Consider `O=C(C(=O)N1CCCC[C@H]1C(=O)NCCCc1ccccc1)c1ccccc1`, for which the Kd(app) in test [2] turned out to be 0.5.
On to `CCC[C@H](CCc1ccccc1)OC(=O)[C@@H]1CCCCN1C(=O)C(=O)c1ccccc1`, for which the Ratio in test [1] was determined as 1.6.
For `CCC(C)(C)C(=O)C(=O)N1CCCC[C@H]1C(=O)O[C@H](CCc1ccccc1)c1ccccc1`, the Ratio in test [1] is 25.
With `COc1cc(OC)c(C(=O)C(=O)N2CCCC[C@H]2C(=O)OC(CCCc2ccccc2)CCCc2ccncc2)c(OC)c1` (some centres undefined), the Ratio in test [1] was found to be 1.2.
On to `C=CC[C@@H]1/C=C(\C)C[C@H](C)C[C@H](OC)[C@H]2O[C@@](O)(C(=O)C(=O)N3CCCC[C@H]3C(=O)O[C@H](/C(C)=C/[C@@H]3CC[C@@H](O)[C@H](OC)C3)[C@H](C)[C@@H](O)CC1=O)[C@H](C)C[C@@H]2OC`, for which the Ratio in test [1] was determined as 1.
In the case of `CCC[C@@H](CCc1ccccc1)OC(=O)[C@@H]1CCCCN1C(=O)C(=O)c1ccccc1`, the Ratio in test [1] was 1.1.

The values are drawn from ChEMBL document CHEMBL2311306, “The precise chemical-physical nature of the pharmacore in FK506 binding protein inhibition: ElteX, a New class of nanomolar FKBP12 ligands” (J Med Chem, 2013).
